{
  "source": "ChEMBL document CHEMBL1629613",
  "about": "“Klebsiella pneumoniae OmpA confers resistance to antimicrobial peptides” (2009)",
  "key": {"[1]": {"test_system": "Klebsiella pneumoniae", "test": "Antimicrobial activity against Klebsiella pneumoniae 52145", "type": "functional"}, "[2]": {"test_system": "Klebsiella pneumoniae", "test": "Antimicrobial activity against Klebsiella pneumoniae 52OmpA2 at 80 ug/disk by disk diffusion method", "type": "functional", "details": "52OmpA2, read-out: IZ", "method_in_brief": "(§1)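 Disk diffusion with novobiocin at 80 µg per disk. The diffusion halo was measured in cm and reported as mean ± error, with groups compared by P value.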"}, "[3]": {"test_system": "Klebsiella pneumoniae", "test": "Antimicrobial activity against Klebsiella pneumoniae 52145 at 100 ug/disk by disk diffusion method", "type": "functional, organism-based", "method_in_brief": "(§2)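 Disk diffusion with SDS at 100 µg per disk.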"}, "[4]": {"test_system": "Klebsiella pneumoniae", "test": "Antimicrobial activity against Klebsiella pneumoniae 52OmpA2 at 100 ug/disk by disk diffusion method", "type": "functional, organism-based", "method_in_brief": "as §2"}, "[5]": {"test_system": "Klebsiella pneumoniae", "test": "Antimicrobial activity against Klebsiella pneumoniae 52OmpA2Com", "type": "functional"}, "[6]": {"test_system": "Klebsiella pneumoniae", "test": "Antimicrobial activity against wcaK2-deficient Klebsiella pneumoniae 52OmpA2 assessed as decrease in bacterial survival", "type": "functional, organism-based", "method_in_brief": "(§3)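 Bacterial survival assay: cells were exposed to polymyxin B or protamine for 1 h, or to HNP-1 at a fixed 20 µg/ml for 3 h, and surviving bacteria were then counted. Polymyxin B curves are the mean ± SD of six samples from three independently grown batches. HNP-1 data are the mean ± SD of three experiments, each run in duplicate. Strains were compared by two-tailed t test.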"}, "[7]": {"test_system": "Klebsiella pneumoniae", "test": "Binding affinity to Klebsiella pneumoniae 52OmpA2 outer membrane assessed as amount of peptide bound at 16 ug/ml after 30 mins", "method_in_brief": "(§4)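 Bacteria were incubated with the peptide for 30 min, and the amount of peptide bound was then determined, expressed in µg/ml. Strains were compared by two-tailed t test.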"}, "[8]": {"test_system": "Klebsiella pneumoniae", "test": "Antimicrobial activity against Klebsiella pneumoniae 52OmpA2 by Etest", "type": "functional, organism-based"}, "[9]": {"test_system": "Klebsiella pneumoniae", "test": "Binding affinity to wcaK2-deficient Klebsiella pneumoniae 52145 lipopolysaccharide assessed as amount of peptide bound at 16 ug/ml after 30 mins", "method_in_brief": "(§5)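 LPS was purified from capsule (CPS) mutants to avoid copurifying capsule. LPS at 50 µg/ml was incubated with polymyxin B at 16 µg/ml for 30 min, and the bound peptide was measured in µg/ml.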"}, "[10]": {"test_system": "Klebsiella pneumoniae", "test": "Antimicrobial activity against Klebsiella pneumoniae 52145 by Etest", "type": "functional, organism-based"}, "[11]": {"test_system": "Klebsiella pneumoniae", "test": "Antimicrobial activity against Klebsiella pneumoniae 52OmpA2 assessed as induction of bacterial wall damage by propidium iodide staining-based fluorescence spectroscopy", "type": "functional, organism-based"}, "[12]": {"test_system": "Klebsiella pneumoniae", "test": "Antimicrobial activity against Klebsiella pneumoniae 52OmpA2Com by Etest", "type": "functional, organism-based"}, "[13]": {"test_system": "Klebsiella pneumoniae", "test": "Antimicrobial activity against Klebsiella pneumoniae 52OmpA2 assessed as decrease in bacterial survival after 1 hr", "type": "functional, organism-based", "method_in_brief": "as §3"}, "[14]": {"test_system": "Klebsiella pneumoniae", "test": "Antimicrobial activity against Klebsiella pneumoniae 52145 assessed as induction of bacterial wall damage by propidium iodide staining-based fluorescence spectroscopy", "type": "functional, organism-based"}, "[15]": {"test_system": "Klebsiella pneumoniae", "test": "Antimicrobial activity against wcaK2-deficient Klebsiella pneumoniae 52145 assessed as decrease in bacterial survival", "type": "functional, organism-based", "method_in_brief": "as §3"}, "[16]": {"test_system": "Klebsiella pneumoniae", "test": "Antimicrobial activity against Klebsiella pneumoniae 52OmpAK36 harboring OmpA K36 mutant gene assessed as decrease in bacterial survival after 1 hr by coomassie blue staining", "type": "functional, organism-based"}, "[17]": {"test_system": "Klebsiella pneumoniae", "test": "Binding affinity to Klebsiella pneumoniae 52145 outer membrane assessed as amount of peptide bound at 16 ug/ml after 30 mins", "method_in_brief": "as §4"}, "[18]": {"test_system": "Klebsiella pneumoniae", "test": "Antimicrobial activity against Klebsiella pneumoniae 52145 at 80 ug/disk by disk diffusion method", "type": "functional, organism-based", "method_in_brief": "as §1"}, "[19]": {"test_system": "Klebsiella pneumoniae", "test": "Antimicrobial activity against Klebsiella pneumoniae 52145 assessed as decrease in bacterial survival after 1 hr", "type": "functional, organism-based", "method_in_brief": "as §3"}, "[20]": {"test_system": "Klebsiella pneumoniae", "test": "Antimicrobial activity against Klebsiella pneumoniae 52OmpA2Com assessed as decrease in bacterial survival after 1 hr", "type": "functional, organism-based", "method_in_brief": "as §3"}, "[21]": {"test_system": "Klebsiella pneumoniae", "test": "Binding affinity to wcaK2-deficient Klebsiella pneumoniae 52OmpA2 lipopolysaccharide assessed as amount of peptide bound at 16 ug/ml after 30 mins", "method_in_brief": "as §5"}, "[22]": {"test_system": "Klebsiella pneumoniae", "test": "Antimicrobial activity against Klebsiella pneumoniae 52145 assessed as decrease in bacterial survival at 1 ug/ml pre-exposed for 1 hr during growth phase", "type": "functional, organism-based", "method_in_brief": "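Cells were pretreated during growth with polymyxin B (final 1 µg/ml, 1 h), washed, and then tested for polymyxin B susceptibility by the same survival assay, alongside untreated cells. Values are the mean ± SD of six samples from three independently grown batches. Pretreated and untreated cells were compared by two-tailed t test.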"}},
  "note": "Activity calls are given as the source filed them. The calls are words filed in the database; no cut-off is given here.",
  "data": [
    {"molecule": "CC1(C)S[C@@H]2[C@H](NC(=O)[C@H](N)c3ccc(O)cc3)C(=O)N2[C@H]1C(=O)O", "note": "[AMOXICILLIN]", "values": [
      {"measurement": "MIC", "setting": "[1]", "result": 2, "unit": "µg/mL"}
    ]},
    {"molecule": "CO/N=C(\\C(=O)N[C@@H]1C(=O)N2C(C(=O)O)=C(COC(C)=O)CS[C@H]12)c1csc(N)n1", "note": "[CEFOTAXIME]", "values": [
      {"measurement": "MIC", "setting": "[1]", "result": 0.05, "unit": "µg/mL"}
    ]},
    {"molecule": "O=C(O)c1cn(C2CC2)c2cc(N3CCNCC3)c(F)cc2c1=O", "note": "[CIPROFLOXACIN]", "values": [
      {"measurement": "MIC", "setting": "[1]", "result": 0.05, "unit": "µg/mL"}
    ]},
    {"molecule": "C[C@@H](O)[C@H]1C(=O)N2C(C(=O)O)=C(SCCNC=N)C[C@H]12", "note": "[IMIPENEM ANHYDROUS]", "values": [
      {"measurement": "MIC", "setting": "[1]", "result": 0.05, "unit": "µg/mL"}
    ]},
    {"molecule": "CO[C@@H]1[C@@H](OC(N)=O)[C@@H](O)[C@H](Oc2ccc3c(O)c(NC(=O)c4ccc(O)c(CC=C(C)C)c4)c(=O)oc3c2C)OC1(C)C", "note": "[NOVOBIOCIN]", "values": [
      {"measurement": "zone of inhibition at 80 µg/disc", "setting": "[2]", "result": 8.5, "unit": "mm"},
      {"measurement": "Activity", "setting": "[3]", "result": "inactive"},
      {"measurement": "Activity", "setting": "[4]", "result": "inactive"}
    ]},
    {"molecule": "GENTAMICIN", "values": [
      {"measurement": "MIC", "setting": "[5]", "result": 0.15, "unit": "µg/mL"},
      {"measurement": "MIC", "setting": "[1]", "result": 0.15, "unit": "µg/mL"}
    ]},
    {"molecule": "POLYMYXIN B", "values": [
      {"measurement": "inhibition", "setting": "[6]", "result": "Active"},
      {"measurement": "Activity", "setting": "[7]", "result": 8.1, "unit": "µg/mL"},
      {"measurement": "MIC", "setting": "[8]", "result": 0.31, "unit": "µg/mL"},
      {"measurement": "Activity", "setting": "[9]", "result": 4.8, "unit": "µg/mL"},
      {"measurement": "MIC", "setting": "[10]", "result": 0.75, "unit": "µg/mL"},
      {"measurement": "Activity", "setting": "[11]", "result": "inactive"},
      {"measurement": "MIC", "setting": "[12]", "result": 0.75, "unit": "µg/mL"},
      {"measurement": "inhibition", "setting": "[13]", "result": "Active"},
      {"measurement": "Activity", "setting": "[14]", "result": "inactive"},
      {"measurement": "inhibition", "setting": "[15]", "result": "Active"},
      {"measurement": "inhibition", "setting": "[16]", "result": "inactive"},
      {"measurement": "Activity", "setting": "[17]", "result": 7.4, "unit": "µg/mL"},
      {"measurement": "inhibition zone (IZ)", "setting": "[18]", "result": 9, "unit": "mm"},
      {"measurement": "Activity", "setting": "[19]", "result": "inactive"},
      {"measurement": "Activity", "setting": "[20]", "result": "Active"},
      {"measurement": "Activity", "setting": "[21]", "result": 4.4, "unit": "µg/mL"},
      {"measurement": "Activity", "setting": "[22]", "result": "inactive"}
    ]}
  ]
}
